From ChEMBL document CHEMBL3632550, “Saponarin activates AMPK in a calcium-dependent manner and suppresses gluconeogenesis and increases glucose uptake via phosphorylation of CRTC2 and HDAC5” (Bioorg Med Chem Lett, 2015)
Activity calls are given as the source filed them. The calls are words filed in the database; no cut-off is given here.

Biological target: AMP-activated protein kinase, AMPK (Homo sapiens) (UniProt P54646+O43741+P54619+Q9UGJ0+Q9Y478+Q13131+Q9UGI9)
Assay: Activation of AMPK in human HepG2 cells assessed as reduction of gluconeogenesis at 1 mM after 24 hrs by enzymatic colorimetric assay
Assay type: cell-based
Method in brief: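 HepG2 cells seeded in DMEM with 10% FBS, switched next day to FBS-free medium and treated 24 h. Medium then replaced by glucose-free, phenol red-free DMEM with 20 mM sodium lactate and 2 mM sodium pyruvate. After 6 h, glucose released into the medium was measured by enzymatic colorimetric assay and normalized to total cell protein. Mean ± SEM; one-way ANOVA with Tukey test.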

CN(C)C(=N)NC(=N)N
Activity: Active
